Rows were chosen to be rich in hits. Some 3% of all compounds tested hit in one or more screens of this group.
T cruzi repl = T. cruzi replication inhibition; T. cruzi beta-gal in NIH3T3, luminescence, 90 h; inhibition, % (test concentration not listed); 300,000 tested, 1.4% active;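 active means mean inhibition across valid replicates above about 55%, limit read from the data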;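 further: signal also drops with host cell toxicity which is not excluded here; higher percent means less beta-gal luminescence so fewer parasites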
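Material: NIH/3T3 host cells with β-galactosidase reporter T. cruzi; Input: 5,000 host fibroblasts per well; Medium: DMEM, 2% fetal bovine serum; Compound: 50 nL DMSO compound solution per well; Schedule: 3 h host attachment, then at least 90 h co-culture; Detection: luminescent β-galactosidase signal after 60 min lysis.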
CendR NRP1 mod = modulators of CendR peptide binding to human neuropilin-1 | O14786 | FAM-RPARPAR peptide binding to NRP-1, fluorescence polarization | inhibition, % at 25 µM | 360,000 tested, 0.85% active | AID 602438;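 active means inhibition or corrected inhibition above about 18%, plus a signal ratio from 0.5 to 1.5, limit read from the data, passing the limit was not always enough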
AI-2 QS mod = modulators of Vibrio harveyi AI-2 quorum sensing system; Vibrio harveyi JMH597 AI-2 luminescence/OD600 ratio, 9 h; active compounds read low; strain lacks LuxN and CqsS sensors; 0 = neutral-control median; activity change, % at 7.5 µM; 300,000 tested, 0.4% active; in the data active means activity change below about -75%, passing the limit was not always enough;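 further: luminescence divided by OD600 gain over 9 h not by final OD600 alone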
Yeast superoxide = caloric restriction mimetics inhibiting age-related superoxide in yeast; S. cerevisiae aged cells, superoxide DHE fluorescence; active compounds read low; AID 2690; superoxide response (% of plate mean), % at 10 µM; 330,000 tested, 0.18% active;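 active means superoxide response under a set limit, about three screen SD below normal, cut at about 65% in these data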;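 further: yeast aged for seven days with compound at 30 °C before DHE staining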
V-ATPase pH = regulators of yeast V-ATPase proton transport | S. cerevisiae, pHLuorin cytosolic pH fluorescence | response, % at 10 µM | 350,000 tested, 0.37% active | AID 504577; in the data active means response mostly above about 7.3%, no sharp cut-off; inactive means mostly below about 5.4%; further: actives read high
HIF act = HIF pathway transcriptional activation; 300,000 tested, 0.32% active; U2OS HRE-luciferase reporter, luminescence; normalized: DMSO 0%, desferrioxamine 100%; activation, % at 7.5 µM (by protocol);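 active means mean activation of at least 10% of the iron chelator positive control signal, with at least half of replicates also reaching 10%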
Of the large screens only hits and unclear results are named; the others gave an inactive call.

CCOC(=O)C(NC(=O)CC)(Nc1ccc(S(=O)(=O)Nc2cc(C)on2)cc1)C(F)(F)F (centres undefined)	none
Cc1ccc(Nc2nc(NCC3CC3)nc3ccsc23)c(C)c1	none (no result: T cruzi repl, AI-2 QS mod, Yeast superoxide, V-ATPase pH, HIF act)
CC(C)Cc1cc(C(=O)N2CCC(N3CCC(C(=O)N4CCCC4)CC3)CC2)n[nH]1	none
COc1ccccc1CN(CC(=O)NCc1ccco1)C(=O)CNS(=O)(=O)c1ccccc1	none
CC(Cl)C(=O)NNc1cccc(Cl)n1 (centres undefined)	none (no result: T cruzi repl, HIF act)
O=c1nc2c(O)cccn2c2c1c(=O)[nH]c1ccccc12	CendR NRP1 mod 48.0 (no result: Yeast superoxide)
N#Cc1ccccc1OCCCN1CCC(Cc2ccccc2)CC1	HIF act 45
CCC(=O)Nc1ccc(C(=O)CSc2nc3ccccc3cc2CC)cc1	none (no result: T cruzi repl, AI-2 QS mod, HIF act)
O=C(NNC(=O)c1cccc2ccccc12)c1ccc(F)cc1	none (no result: T cruzi repl, AI-2 QS mod, Yeast superoxide, HIF act)
C=C(C)COc1ccc(-c2nc(N)nc(C(F)(F)F)c2-c2ccc(OC)cc2)c(O)c1	T cruzi repl 56
COc1ccc(CC(=O)n2[nH]c(=O)cc(C)c2=O)cc1OC	none
O=C(COc1ccc(Br)cc1)NCCN1CCCC1	none
CC(C)Cc1nnc(NC(=O)c2cccc(S(=O)(=O)N3CCN(C)CC3)c2)s1	T cruzi repl 60.5
Cc1ccc(CNC(=O)CCCCn2c(=O)[nH]c3ccsc3c2=O)cc1	none
Cc1cc(O)c(-c2cc(C(=O)Nc3cccnc3)[nH]n2)cc1C	none
CCOc1ccc(NC(=O)C2CC(=O)N3CCCN=C3S2)cc1 (centres undefined)	none
CCn1cc(C(=O)NCc2ccco2)c(=O)c2cc(S(=O)(=O)N3CCc4ccccc4C3)ccc21	T cruzi repl 56
O=C(Nc1cccnc1)c1ccc([N+](=O)[O-])o1	AI-2 QS mod -107.8
Cc1cc(NC(=O)CCCC(=O)NCc2ccccc2)no1	CendR NRP1 mod 35.5
N#Cc1ccc(NC(=O)Cn2cnc([N+](=O)[O-])c2)cc1	none (no result: AI-2 QS mod)
Oc1c(I)cc(Cl)c2cccnc12	AI-2 QS mod -108
CCC(CC)c1nnc(NC(=O)c2cccc(S(=O)(=O)N3CCOCC3)c2)s1	CendR NRP1 mod 25.9 (no result: T cruzi repl, AI-2 QS mod, HIF act)
O=S(=O)(c1ccc(Cl)cc1)N1CCN(Cc2ccc(O)c3ncccc23)CC1	T cruzi repl 55
CC(NCC(O)COCCC12CC3CC(CC(C3)C1)C2)c1ccccc1 (centres undefined)	T cruzi repl 60
CN(CCNC(=O)c1cccc(N2CCCC2=O)c1)Cc1ccccc1	CendR NRP1 mod 17.6
Cc1ccccc1C(=O)NC1CCN(CC(=O)Nc2ccccc2Cl)CC1	none
O=C(NC(c1ccccc1)c1ccc2ccccc2n1)C1CCN(Cc2ccc(Oc3ccccc3)cc2)CC1 (centres undefined)	CendR NRP1 mod 20 (no result: T cruzi repl, AI-2 QS mod, Yeast superoxide, V-ATPase pH, HIF act)
Cc1cc(C)cc(NC(=O)N2CCC(NC(=O)c3ccccc3C)CC2)c1	none
CC(=O)c1cccc(OCc2cc(C(=O)NC3CCN(Cc4ccccc4)CC3)no2)c1	CendR NRP1 mod 28
CCOc1ccccc1NC(=O)CCNC(=O)Cn1ccc2ccccc2c1=O	none
Oc1ccc(CN2CCN(Cc3ccccc3)CC2)c2cccnc12	T cruzi repl 64, HIF act 11
O=C(COC(=O)Cc1cccs1)Nc1ccccc1F	none
CN1C(=O)CC(N2CCN(C(=O)c3ccccc3)CC2)C1=O (centres undefined)	none
O=C1C2CC=C(Cl)CC2C(=O)N1CCC[n+]1ccccc1 (centres undefined)	none
O=[N+]([O-])c1ccc(S(=O)(=O)N2CCN(Cc3c[nH]c4ccccc34)CC2)cc1	T cruzi repl 74
O=C(Nc1ccc(Cl)cc1)c1ccc2nsnc2c1	none
CC(=O)Nc1ccc(C(=O)Cn2nnc3ccccc3c2=O)cc1	none
CCCN(CCC)C(=O)Cn1c(=O)c2sccc2n2c(=S)sc(-c3ccccc3)c12	CendR NRP1 mod 42
CC1(C)Cc2c(sc3nc(N/N=C/c4ccccc4)[nH]c(=O)c23)CO1	none
CCN(CC)S(=O)(=O)c1ccc(C(=O)N2CCN(CCN3C(=O)c4cccc5cccc(c45)C3=O)CC2)cc1	none (no result: CendR NRP1 mod, V-ATPase pH)
CCOc1ccc(N/C(C)=C/C(=O)c2ccc(C)o2)cc1	T cruzi repl 60
Cc1ccc(NC(=S)Nc2cccc3ccccc23)cc1	CendR NRP1 mod 28
CN(CCNC(=O)C1CC(=O)N(c2ccc(F)c(Cl)c2)C1)Cc1ccccc1 (centres undefined)	T cruzi repl 59.9
CCOC(=O)COc1ccccc1/C=N/Nc1nnc2c3ccccc3n(C)c2n1	none
CCOC(=O)/C=C1/N(C)c2ccccc2C1(C)C	none
Cc1ccc(OCCNC(=O)CCc2nc3sc4c(c3c(=O)[nH]2)CCCC4)cc1	HIF act 45
CC(C)Cc1ccc(C2=CSC3=NCCN23)cc1	none
O=C(Cn1c(NCCCCl)nc2ccccc21)c1ccccc1	CendR NRP1 mod 31 (no result: T cruzi repl, AI-2 QS mod, HIF act)
Cc1cc(C(=O)N2CCC(C)(C(=O)NS(=O)(=O)C3CC3)C2)n(C(C)(C)C)n1 (centres undefined)	none (no result: T cruzi repl, AI-2 QS mod, Yeast superoxide, V-ATPase pH, HIF act)
Cc1sc(NC(=O)c2ccco2)c(CN2CCN(Cc3ccccc3)CC2)c1C	T cruzi repl 58.9
O=[N+]([O-])c1cc(CN2CCN(c3ccccc3)CC2)c(O)c2ncccc12	T cruzi repl 58, V-ATPase pH 6.6
CN1CCC(N(C)S(=O)(=O)c2ccc(NC(=O)Cc3ccc(F)cc3)cc2)CC1	none (no result: T cruzi repl, AI-2 QS mod, HIF act)
CC(=O)c1ccc(NC(=O)c2ccc([N+](=O)[O-])o2)cc1	AI-2 QS mod -91
O=C(Nc1cccc(F)c1)c1ccccc1	none
CC(C)c1ccc2oc(-c3cc(N)ccc3O)nc2c1	T cruzi repl 59.6
CCOc1ccc(Cc2nnc(SCC(=O)Nc3ccc(C(C)=O)cc3)[nH]c2=O)cc1	none
O=C(NCc1ccccc1Cl)C1CCC(=O)N(C2CC2)C1 (centres undefined)	none
Nc1cc(C(=O)O)c(N)c2c1C(=O)c1ccccc1C2=O	CendR NRP1 mod 57
Cc1ccc2cc(C(c3nnnn3C3CCCC3)N(Cc3ccco3)Cc3cccs3)c(=O)[nH]c2c1 (centres undefined)	T cruzi repl 63
CC(=O)Oc1cc2cccc(OC(C)=O)c(=O)c2c(OC(C)=O)c1OC(C)=O	CendR NRP1 mod 30.4
N=c1c2c(-c3ccccc3)c(-c3ccccc3)n(Cc3ccco3)c2ncn1CCCN1CCOCC1	T cruzi repl 91.7

Screening data: PubChem, several laboratories
